From PubChem
CHO parental Ca = signal in parental CHO cells, OX1R antagonist counter-screen; inhibition, % at 5.6 µM; AID 463079; parental CHO-K1, ATP-induced calcium, Fluo-8 fluorescence; 0.63% of 330,000 active;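 active means inhibition above that plate's mean sample inhibition plus 3 SD, cut at about 26% in these data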;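 further: 0% = ATP-challenged DMSO wells and 100% = DMSO wells without ATP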
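Test system: untransfected parental CHO cell line. Compound: one dose, 5.6 µM nominal. Detection: intracellular calcium via Fluo-8 no-wash fluorescent dye. Measure: % inhibition. Benchmarks: ATP-challenged DMSO wells low, unchallenged DMSO wells high.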
GalR3 antag = human GalR3 antagonism | HEK293 GalR3-CNG cAMP membrane potential fluorescence; galR3 body fused to GalR1 C-terminus | inhibition, % at 3 µM | 0.44% of 360,000 active | O60755 | AID 651719;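 active means inhibition above the screen-wide average plus 3 SD, cut at about 13% in these data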;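 further: forskolin and galanin both at EC90 stimulate the cells; cAMP rise reported by CNG channel membrane potential dye signal; 0% = forskolin plus galanin with DMSO and 100% = forskolin alone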
Target sequence (O60755 1-299 limits assumed): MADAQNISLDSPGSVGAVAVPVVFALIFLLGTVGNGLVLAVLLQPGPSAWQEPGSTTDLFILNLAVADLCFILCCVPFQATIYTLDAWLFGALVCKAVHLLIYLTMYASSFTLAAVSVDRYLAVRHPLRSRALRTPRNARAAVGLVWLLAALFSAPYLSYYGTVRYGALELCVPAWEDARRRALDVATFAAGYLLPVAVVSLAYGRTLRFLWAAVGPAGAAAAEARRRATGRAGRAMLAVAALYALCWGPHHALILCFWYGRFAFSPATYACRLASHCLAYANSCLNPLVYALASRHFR
OX1R antag-1 = antagonists of human orexin 1 receptor | CHO/OX1R cells, Fluo-8 calcium fluorescence, orexin A | inhibition, % at 5 µM | O43613 | 0.43% of 330,000 active;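 active means inhibition above its plate's threshold, mean inhibition of all tested compounds on the plate plus 3 SD, cut at about 37% in these data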;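 further: 0% = orexin A challenge wells and 100% = SB-334867-A antagonist wells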
TAAR1 ag = agonists of human TAAR1; activation, % at 3 µM; 0.99% of 360,000 active; Q96RJ0; AID 624467; CHO RD-HGA16 TAAR1, Fluo-8 calcium fluorescence; vehicle wells 0%, saturating PEA agonist 100%;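 active means activation above the mean activation of all test compounds in the run plus 3 SD, cut at about 38% in these data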
Target sequence (Q96RJ0 whole entry, looked up): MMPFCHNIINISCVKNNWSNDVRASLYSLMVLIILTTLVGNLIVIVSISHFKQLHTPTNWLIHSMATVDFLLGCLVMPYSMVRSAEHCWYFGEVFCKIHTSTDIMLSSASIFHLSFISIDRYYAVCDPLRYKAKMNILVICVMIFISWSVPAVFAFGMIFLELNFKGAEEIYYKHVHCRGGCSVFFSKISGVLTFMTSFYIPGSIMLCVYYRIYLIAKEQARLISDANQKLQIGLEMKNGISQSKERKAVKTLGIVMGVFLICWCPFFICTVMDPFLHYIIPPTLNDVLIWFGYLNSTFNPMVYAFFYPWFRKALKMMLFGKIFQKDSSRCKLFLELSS
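System: CHO-derived RD-HGA16 cells with stable Gα16 and human TAAR1. Times: 17-24 h plating, Fluo-8 75 min 37 °C, 30 min RT. Measured by: calcium-sensitive Fluo-8 signal, excitation 470-495, emission 515-575 nm. Read-out basis: % activation relative to PEA EC100 response. Control set: DMSO and PEA EC100. Repeats: no replicates (n 1).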
OX1R antag-2 = antagonists of human orexin 1 receptor (OX1R). O43613. OX1R-expressing cells, FRET antagonist read-out. inhibition, % at 6.6 µM. 1.8% of 330,000 active. AID 485270; in the data active means inhibition mostly above about 38%, no sharp cut-off; inactive means mostly below about 40%;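 further: 0% = agonist challenge alone and 100% = reference antagonist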
TAAR1 antagonist = human TAAR1 antagonism | 1.5% of 360,000 active | CHO RD-HGA16 TAAR1, Fluo-8 calcium fluorescence, antagonist | inhibition, % at 3 µM | Q96RJ0;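 active means inhibition above a per-plate cutoff, the mean inhibition of test compounds on that plate plus 3 SD, cut at about 49% in these data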;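 further: 0% = DMSO plus EC80 beta-PEA response and 100% = DMSO alone without agonist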
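Material: RD-HGA16 CHO cells with stable hTAAR1 and Gα16; Dosing: single nominal final test compound concentration of 3 µM; Schedule: seeding 17-24 h prior, 75-min 37 °C, 30-min RT dye loading; Detection: kinetic Fluo-8 calcium fluorescence measurement; Measure: % inhibition from peak post-agonist over basal fluorescence ratio; Benchmarks: vehicle and agonist controls.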
An asterisk follows results filed as active; . = no result shown. Hits are enriched below; roughly 4.2% of the tested compounds scored in any of these assays.

SMILES	CHO parental Ca	GalR3 antag	OX1R antag-1	TAAR1 ag	OX1R antag-2	TAAR1 antagonist
CC1(NC(=O)/C=C/c2nc3ccccc3s2)CCS(=O)(=O)C1 (configuration not stated)	-10.2	-3.2	15.5	-0.6	5.2	8.1
Cc1ccc(CN=c2c([N+](=O)[O-])nn(-c3ccc4c(c3)OCCO4)n2O)cc1	-17.8	-8.4	-40.2	0.7	35.2	-8.1
CCNC(=O)c1ccc2c(c1)C1C3CCC(C3)C1C(c1ccccc1)N2 (configuration not stated)	-4.0	-6.3	-20.5	18.1	5.5	30.9
COc1cccc(C2CCCCN(C)C2=O)c1 (configuration not stated)	-1.3	-1.1	-7.6	0.5	4.1	-13.1
CCc1cc2c(=O)[nH]c(Cc3ccccc3)nc2s1	42.7*	-2.1	-9.4	13.6	23.9	3.4
Cc1ccc(Nc2nc(NCc3ccccc3)nc3ccsc23)c(C)c1	.	-10.8	.	29.4	.	88.5*
Cc1occc1-c1nnc(SCC(=O)NCCc2ccccc2)o1	-11.1	0.3	-19.1	14.9	14.3	-9.4
Cc1cc(C)cc(NCc2cc3c(cc2[N+](=O)[O-])OCO3)c1	-16.3	-6.4	2.9	-2.0	21.5	-6.8
CCN1/C(=C/C=C/c2sc3ccccc3[n+]2CC)Sc2ccccc21	61.1*	.	35.6	.	41.2*	.
Cn1ccc(NC(=O)c2ccc([N+](=O)[O-])cc2)n1	-13.9	-8.1	-9.5	5.6	29.3*	-9.5
O=C1c2ccccc2NC(c2ccc3c(c2)OCO3)N1O (configuration not stated)	4.0	-1.2	-7.7	4.3	31.7	-15.0
COc1ccc(NS(=O)(=O)c2ccc(NC(=O)Cc3cccs3)cc2)cc1	5.6	-4.0	16.0	41.0*	12.2	14.8
COc1ccccc1NC(=O)c1nn(-c2ccccc2)ccc1=O	-8.6	-6.0	6.2	7.1	71.0*	13.5
CC1Cc2nc(SCC(=O)N3CCN(c4ccccc4)CC3)n(CCc3ccccc3)c(=O)c2S1 (configuration not stated)	-9.0	.	-22.1	1.3	14.4	52.0*
Cc1ccc(C)c2nc(Cl)c(C#N)cc12	18.9	-1.8	-15.6	9.7	8.3	-31.3
Cc1noc(C)c1CSc1nc2ccccc2nc1NS(=O)(=O)c1ccc(Cl)cc1	-7.6	.	-9.2	.	60.8*	.
COC(=O)N/N=C/c1cn(CCOc2ccc(OC)cc2)c2ccccc12	-5.9	-2.5	-7.0	1.0	6.2	50.4*
CN(CC(=O)Nc1ccc(F)c(F)c1)S(=O)(=O)c1cccc2nsnc12	-6.4	-2.2	-14.2	3.9	62.6*	3.2
COc1ccccc1/C=N/NC(=O)c1ccc(NC(=O)c2ccccc2Br)cc1	-9.3	0.0	-19.3	11.4	9.0	50.7*
CCNCc1cc(Cl)cc(OC)c1OC(C)C	-20.5	-11.2	-20.1	0.4	24.7	-26.7
O=C(O)c1ccccc1N1C(=O)c2cccc3cccc(c23)C1=O	-3.2	-5.5	-13.3	2.4	65.6*	-5.1
CCN(CCN(C)C)C(=O)c1ccc2c(c1NCCO)C(=O)c1ccccc1C2=O	-9.2	-9.1	-8.4	-0.6	75.0*	-21.4
O=C(O)c1cccc(N2C(=O)c3ccc4c5c(ccc(c35)C2=O)C(=O)N(c2cccc(C(=O)O)c2)C4=O)c1	13.6	1.2	-7.5	-1.1	74.1*	-4.5
Cc1ccc(S(=O)(=O)NCCC(=O)N2CCN(c3cccc(Cl)c3)CC2)cc1C	-15.5	-1.6	-13.4	4.8	35.0	-17.2
Cc1nc2cc(NC(=O)c3ccc(S(=O)(=O)N(C)c4ccccc4)cc3)ccc2o1	20.5	9.9	13.6	12.6	15.8	51.1*
SMILES	CHO parental Ca	GalR3 antag	OX1R antag-1	TAAR1 ag	OX1R antag-2	TAAR1 antagonist
CCC(=O)N(CC)C1=C(O)c2ccccc2C(=O)C1=O	-0.1	-4.5	-0.7	9.5	57.9*	-1.8
O=C(O)CCC(=O)N1CCN(S(=O)(=O)c2ccc3ccccc3c2)CC1	-2.2	-7.2	-1.8	2.8	16.5	-4.6
COc1cccc(-n2c(C)nc3c(cnn3-c3ccc(C)cc3)c2=O)c1	9.1	-5.2	-4.7	1.7	18.2	17.3
COc1cccc(/C=N/NC(=O)c2nc(-c3ccccc3)cc(-c3ccccc3)n2)c1	-15.1	-2.9	-17.4	8.3	6.4	10.3
O=C(NCCN1CCOCC1)c1cc2cc(Br)ccc2oc1=O	3.9	-4.4	6.9	0.3	21.6	10.4
CC(C)(C)c1ccccc1NC(=O)Nc1nc(C(N)c2ccccc2Cl)cs1 (configuration not stated)	.	-8.3	.	44.2*	.	1.7
O=C(NCC1COc2ccccc2O1)c1ccc(Cl)c(S(=O)(=O)N2CCCC2)c1 (configuration not stated)	-14.1	-9.4	30.6	18.2	34.5*	8.2
O=C(COc1ccc(F)cc1F)NNC(=O)Nc1cccc([N+](=O)[O-])c1	-9.6	1.0	-22.9	0.3	35.5	7.5
COc1cccc(NC(=O)c2cc(-c3cccnc3)nc3c(Cl)cccc23)c1	-3.2	-8.3	-14.0	14.2	21.6	56.7*
O=C(Cn1cnc2cc([N+](=O)[O-])ccc2c1=O)NCCc1ccc(F)cc1	-11.9	-0.2	-14.1	2.9	41.7	-3.7
CCN1CCCC1CNCc1cc(OC)c(OC)c(OC)c1 (configuration not stated)	-9.9	-7.3	-7.0	5.3	10.8	-8.1
OC[C@@H]1CN(CCN2CCOCC2)C[C@H](n2cnc3c(NCc4ccc(F)cc4)ncnc32)O1	.	-0.5	.	1.1	.	-1.9
Nc1cc(C(=O)O)c(Oc2ccc(Cl)cc2Cl)cc1C(=O)O	-0.9	0.7	-9.8	0.6	61.3*	3.5
O=[N+]([O-])c1ccc(-c2nc(Nc3cccc(O)c3)c3ccccc3n2)cc1	-1.5	-7.1	-3.0	5.9	16.0	55.4*
O=C(/C=C/c1ccc(OCCCF)cc1)Nc1ccnc(-c2ccncc2)n1	30.0	-7.9	21.7	11.5	84.5*	15.7
NS(=O)(=O)c1ccc(CCNC(=O)COC(=O)c2ccc([N+](=O)[O-])o2)cc1	-8.8	-5.5	-8.9	1.9	43.7*	2.5
CNc1nc(NCc2ccccc2)c2sccc2n1	.	-4.1	.	46.1*	.	31.0
Brc1ccc2nc(-c3c[nH]c4ccccc34)cn2c1	-28.0	-4.8	-32.3	-1.5	22.0	9.2
